Reference: ChEMBL document CHEMBL2151018, “Bioassay-guided investigation of the Tanzanian plant Pyrenacantha kaurabassana for potential anti-HIV-active compounds” (J Nat Prod, 2012)
Values after ≈ are worked out from the molar mass of the structure shown.

How the values were obtained:
[1] = system: Human immunodeficiency virus 1; experiment: Antiviral activity against CXCR4-tropic HIV1 NL4-3 infected in HEK293T cells assessed as inhibition of viral replication after 4 days by beta-galactosidase reporter gene assay; assay type: functional, organism-based; conditions: Human immunodeficiency virus 1, NL4-3, HEK-293T, 96 h
Method in brief: (§1)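 Measured in the proprietary deCIPhR cell-based system using fully replicative virus. Two HIV lab strains from molecular clones differing in coreceptor tropism were used: pNL4-3 (CXCR4 usage) and pNL-AD87 (CCR5 usage). IC50 is the 50% inhibitory concentration in the anti-HIV assay, expressed in μg/mL; IC90 was also determined.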

[2] = (§2) Cytotoxicity against human HEK293T cells after 4 days by Alamar blue assay; assay type: cell-based, HEK-293T; conditions: HEK293T cells, read-out: TC50
HEK-293T = experiment: as §2; assay type: cell-based; conditions: hek-293t, 96 h
[3] = system: Human immunodeficiency virus 1; experiment: Antiviral activity against CCR5-tropic HIV1 NL-AD87 infected in HEK293T cells assessed as inhibition of viral replication after 4 days by beta-galactosidase reporter gene assay; assay type: functional, organism-based; conditions: Human immunodeficiency virus 1, NL-AD87, HEK-293T, 96 h; method in brief: as §1
[4] = Selectivity index, ratio of TC50 for human HEK293T cells to IC90 for CXCR4-tropic HIV1 NL4-3 infected in HEK293T cells; assay type: toxicity, cell-based, HEK-293T; conditions: read-out: Selectivity Index
[5] = Selectivity index, ratio of TC50 for human HEK293T cells to IC50 for CCR5-tropic HIV1 NL-AD87 infected in HEK293T cells; assay type: toxicity, cell-based, HEK-293T; conditions: read-out: Selectivity Index
[6] = Selectivity index, ratio of TC50 for human HEK293T cells to IC50 for CXCR4-tropic HIV1 NL4-3 infected in HEK293T cells; assay type: toxicity, cell-based, HEK-293T; conditions: read-out: Selectivity Index
[7] = Selectivity index, ratio of TC50 for human HEK293T cells to IC90 for CCR5-tropic HIV1 NL-AD87 infected in HEK293T cells; assay type: toxicity, cell-based, HEK-293T; conditions: read-out: Selectivity Index

IC50 [1] [µg/mL] | IC90 [1] [µg/mL] | IC50 [3] [µg/mL] | IC90 [3] [µg/mL] | Compound | CC50 at 96 h [2] [µg/mL] | TC90 (HEK-293T) [µg/mL] | selectivity ratio [4] | selectivity ratio [5] | selectivity ratio [6] | selectivity ratio [7]
21 (≈ 36.7 µM) | 111 (≈ 194 µM) | 21 (≈ 36.7 µM) | 111 (≈ 194 µM) | COc1cc2c(c(-c3cc(O)c4c(O)c5oc6c(C(=O)O)cc(C)cc6c(=O)c5c(O)c4c3OC)c1)CC(C)OC2=O (stereo not given) | > 12.5 | > 12.5 |  |  |  | 
2 (≈ 3.41 µM) | 22 (≈ 37.5 µM) | 2 (≈ 3.41 µM) | 22 (≈ 37.5 µM) | COc1cc2c(c(-c3cc(O)c4c(O)c5oc6c(C(=O)O)cc(C)cc6c(=O)c5c(OC)c4c3OC)c1)CC(C)OC2=O (stereo not given) | 31 (≈ 52.9 µM) | 154 (≈ 263 µM) | 7 | 15.5 | 15.5 | 7

Compound | IC50 [1] [µg/mL] | IC90 [1] [µg/mL] | IC50 [3] [µg/mL] | IC90 [3] [µg/mL] | CC50 at 96 h [2] [µg/mL] | TC90 (HEK-293T) [µg/mL] | selectivity ratio [4] | selectivity ratio [5] | selectivity ratio [6] | selectivity ratio [7]
enfuvirtide | 0.01 | 0.026 | 0.01 | 0.026 |  |  |  |  |  | 
